Sampled rows, rich in hits. Any-hit rate of the full collection: about 3.1%.
KCNQ1 inh: inhibitors of human KCNQ1 channel, primary screen, cell-based, thallium flux, high-throughput; 310,000 compounds, 1.3% hits; CHO-K1 KCNQ1, FluxOR thallium flux fluorescence; hits give high values; B-score at 10 µM;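 active = compounds whose thallium flux B-score, printed positive for inhibition, exceeds three library SD while starting fluorescence stays within three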;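 also: channel opened by potassium depolarization with thallium stimulus after 20 min compound exposure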
Target sequence (P51787 whole entry, looked up): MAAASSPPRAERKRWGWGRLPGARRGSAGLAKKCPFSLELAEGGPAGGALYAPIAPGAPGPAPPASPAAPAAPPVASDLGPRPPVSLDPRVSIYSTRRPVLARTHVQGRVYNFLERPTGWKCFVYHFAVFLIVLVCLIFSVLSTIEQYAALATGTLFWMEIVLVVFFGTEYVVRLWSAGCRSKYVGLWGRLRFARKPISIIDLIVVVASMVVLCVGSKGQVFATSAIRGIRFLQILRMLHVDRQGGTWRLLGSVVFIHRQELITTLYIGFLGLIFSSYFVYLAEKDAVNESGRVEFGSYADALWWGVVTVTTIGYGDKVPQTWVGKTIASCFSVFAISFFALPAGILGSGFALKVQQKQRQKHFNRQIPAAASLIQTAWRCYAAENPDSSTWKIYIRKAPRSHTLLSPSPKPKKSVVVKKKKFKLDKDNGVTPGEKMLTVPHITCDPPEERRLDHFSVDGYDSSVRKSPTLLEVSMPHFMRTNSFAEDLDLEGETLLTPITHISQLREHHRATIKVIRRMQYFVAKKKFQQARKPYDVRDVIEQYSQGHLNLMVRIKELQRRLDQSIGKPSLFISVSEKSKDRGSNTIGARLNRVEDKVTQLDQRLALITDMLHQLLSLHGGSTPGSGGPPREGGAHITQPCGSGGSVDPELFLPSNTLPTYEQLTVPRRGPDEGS
hERG rescue: hERG rescue from dofetilide block, primary screen, cell-based, CHO-hERG, FluxOR thallium flux, dofetilide IC70. Voltage-gated inwardly rectifying potassium channel KCNH2 (Homo sapiens), Q12809. dofetilide IC70 present. activation (rescue from dofetilide block), less the hit threshold, % at 10 µM. 310,000 compounds, 0.51% hits. AID 1511, 2009;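 active = activation above the mean of controls blocked by dofetilide plus 5 SD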;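 also: thallium influx through hERG after potassium depolarization seen as dye fluorescence rise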
KCNK3 block: human KCNK3 channel inhibitors, primary screen, CHO cells, FluxOR thallium flux, B-score | Potassium channel subfamily K member 3 (Homo sapiens), O14649 | FluxOR fluorescence; hits give low values | B-score at 10 µM | 340,000 compounds, 0.84% hits;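 active = B-score under library mean minus 4 SD, starting fluorescence ratio at most library mean plus 5 SD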;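 also: more negative B-score means stronger inhibition of thallium flux through KCNK3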
KCNK9 inh: KCNK9 potassium channel inhibitors, primary screen, HEK293 cells, thallium flux. 310,000 compounds, 1.2% hits. AID 488922, 2010. Potassium channel subfamily K member 9 (Homo sapiens), Q9NPC2. FluxOR thallium flux fluorescence; hits give low values. B-score at 10 µM;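 active = ratio B-score over 3 SD below the library mean, with starting fluorescence within 5 SD of its mean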;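 also: negative B-score means less thallium flux so channel inhibition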
KCNQ1 pot: potentiators or activators of KCNQ1 channel, primary screen, cell-based, thallium flux, high-throughput. CHO-K1 KCNQ1, thallium flux FluxOR fluorescence; hits give high values. Potassium voltage-gated channel subfamily KQT member 1 (Homo sapiens), P51787. AID 2648, 2010. B-score at 10 µM. 310,000 compounds, 0.35% hits;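 active = fluorescence ratio B-score, a plate-corrected score, at least three library SD, with initial intensity B-score within 5 SD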
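assay system = KCNQ1-transfected CHO-K1 cells | medium = assay buffer with matched DMSO | probe or stimulus = depolarizing K+/Tl+ stimulus, K2SO4 and Tl2SO4 each 12.5 mM in 5x stock | dosing = single dose | incubation = dye 90 min, compound 20 min, room temperature | detection = kinetic FluxOR fluorescence, 10 s baseline plus 110 s post-stimulus | evaluation = ratio B score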
KCNK3 inh conf: retest of human KCNK3 channel inhibitors, confirmation, CHO cells, FluxOR thallium flux, triplicate | shares compounds with KCNK3 block | FluxOR fluorescence; 0% buffer, 100% carvedilol maximal block | ratio percent of control, % at 10 µM | 2,400 compounds, 99% hits | AID 651638, 2012;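 active = ratio percent of control, averaged over triplicates, above buffer control mean plus 5 SD, cut at about 64% in these data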;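 also: ratio is the fluorescence rise from min to max over baseline after thallium stimulus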
KCNK3 noninduced: thallium flux inhibition in non-induced cells, primary screen, counter-screen for KCNK3 inhibitor project, cell-based, non-induced KCNK3 line, FluxOR thallium, triplicate; shares compounds with KCNK3 block; non-induced KCNK3 parental cells; hits give low values; thallium flux ratio (lower = more inhibition) at 10 µM; 2,400 compounds, 40% hits;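 active = thallium flux ratio, averaged over three wells, more than 5 SD below the buffer control mean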;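 also: host cells are CHO cells without KCNK3 induction; ratio is peak minus trough fluorescence over baseline then normalized to buffer controls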
Active calls of the source: *; i = inactive; x = no result given.

SMILES | KCNQ1 inh | hERG rescue | KCNK3 block | KCNK9 inh | KCNQ1 pot | KCNK3 inh conf | KCNK3 noninduced
CCOC(=O)N1C/C(=C\c2ccccc2)C(=O)/C(=C/c2ccccc2)C1 | 10* | -13 | -10* | i | i | 113* | i
CCc1ccc2c(CN3CCc4ccccc43)cc(=O)oc2c1 | i | -8 | -13* | i | i | 83* | i
CC(=O)Oc1c(I)cc(I)cc1C(=O)Nc1ccc(Cl)cc1 | 7* | -16 | -11* | i | i | 123* | 0.13*
COc1cccc(C(=O)COc2ccc3ccc(=O)oc3c2)c1 | i | -13 | i | i | i | x | x
COc1ccc(C(C)=O)cc1CSc1nc2ccccc2c(=O)n1-c1ccccc1 | i | -7 | i | i | i | x | x
C=C(c1cn(C(C)=O)c2ccccc12)c1cn(C(C)=O)c2ccccc12 | x | x | -12* | x | x | 62* | 0.15*
CS(=O)(=O)N1CCN(Cc2ccccc2C(F)(F)F)CC1 | i | -5 | i | i | i | x | x
Cc1cc(Cl)ccc1OCC(=O)N(Cc1cccs1)C1CCS(=O)(=O)C1 (centres undefined) | i | -10 | -9.9* | i | i | 59* | 0.16*
Cc1c(C(C)(C)C)sc(=NC(=O)c2ccccc2O)n1C | i | -5 | -9.7* | i | i | 65* | i
Cc1ccccc1CNc1nnnn1C | i | -9 | i | i | i | x | x
O=C1c2cccc3cccc(c23)C(=O)N1CC1CCN(CC(O)COc2ccc3ccccc3c2)CC1 (centres undefined) | i | -17 | -9.9* | i | i | 101* | 0.15*
CCC(C)n1c(/C=C/c2ccccc2)nc2ccccc21 (centres undefined) | i | -19 | -9.8* | i | i | 88* | i
O=C(Nc1cccc(Cl)c1)OC1CCCCc2cccnc21 (centres undefined) | i | -3 | -9.3* | i | i | 116* | i
CSCCC(NS(=O)(=O)c1c(Cl)cccc1Cl)C(=O)O (centres undefined) | i | 5 | i | i | i | x | x
O=C1OC(c2ccccc2)(c2ccc3cc(O)ccc3c2)c2ccccc21 (centres undefined) | x | x | -16* | x | x | 128* | 0.11*
COc1ccc(C(=O)C(c2ccccc2)N2CCOCC2)cc1 (centres undefined) | i | -3 | i | i | i | x | x
Cc1ccc2scc(CN3CCCC3)c2c1 | i | -7 | i | i | i | x | x
COc1cccc(-c2nc(C(=O)NCC3CCCO3)cc3c2[nH]c2ccccc23)c1 (centres undefined) | i | -25 | -11* | -6.8* | i | 64* | 0.15*
O=C(COC(=O)Cc1c(F)cccc1Cl)NCc1ccc2c(c1)OCO2 | x | x | i | x | x | x | x
Cc1ccc(SCC(=O)N2c3ccccc3Sc3ccccc32)cc1 | i | -8 | -9.6* | i | i | 105* | 0.16*
CC1([N+](=O)[O-])COC2(OC1)C(=O)Nc1ccccc12 (centres undefined) | i | -2 | i | i | i | x | x
Cc1ccc(OCn2c(=O)sc3ccccc32)cc1 | i | -9 | -11* | i | i | 112* | i
CCOc1ncccc1C(=O)OCC(=O)N1CCC(C)CC1 | x | x | i | x | x | x | x
COc1cccc(-c2cc(C(=O)N3CCCc4ccccc43)no2)c1 | i | -13 | -12* | i | i | 115* | i
Cc1cc(=O)oc(C)c1C(=O)Nc1cccc(F)c1 | i | -10 | i | i | i | x | x
SMILES | KCNQ1 inh | hERG rescue | KCNK3 block | KCNK9 inh | KCNQ1 pot | KCNK3 inh conf | KCNK3 noninduced
O=c1c(-c2cccc([N+](=O)[O-])c2)[n+]([O-])c2ccccc2n1O | i | -10 | i | i | i | x | x
O=C(Nc1cc(S(=O)(=O)N2CCOCC2)ccc1N1CCCCC1)c1ccccc1Br | x | x | i | x | x | x | x
O=C(NC1CCN(C(=O)N2c3ccccc3Sc3ccccc32)CC1)c1ccccc1F | i | -8 | -11* | i | i | 89* | i
Cc1ccc(C)c(NS(=O)(=O)c2cc(C(=O)NCCSC3CCCCC3)ccc2C)c1 | i | -5 | -10* | -7.9* | i | 110* | i
Cc1cc(/C=C2\SC(=S)NC2=O)c(C)n1-c1cccc(O)c1 | i | -17 | -8.9* | -7.3* | i | 113* | 0.15*
CCCCNC(=O)c1sc(=S)n2c1[nH]c(=O)c1ccccc12 | i | -31 | i | i | i | x | x
CCCSc1nnc2c(n1)OC(c1cccn1C)N(C(C)=O)c1ccccc1-2 (centres undefined) | i | -7 | -13* | i | i | 122* | i
CCCCCCc1cc2cc(S(=O)(=O)c3ccc(C)cc3)c(=O)oc2cc1O | i | -5 | i | i | i | x | x
CCN(CC)S(=O)(=O)c1cc(NC(=O)CNc2cccc(S(=O)(=O)N3CCCC3)c2)ccc1C | i | -8 | i | i | i | x | x
NC(=O)c1ccccc1NC(=O)CN1CCOCC1 | i | -10 | i | i | i | x | x
Cc1ccc(C)c(N2CCN(C(=O)CCC(=O)N3CCOc4ccc(Cl)cc43)CC2)c1 | i | -5 | -10* | i | i | 122* | 0.15*
COc1ccc(CCN2C(=O)CSC2=Nc2ccc(C(C)C)cc2)cc1OC | i | -13 | i | i | i | x | x
COc1cccc(NC(=O)c2cc(-c3ccc(OC)cc3OC)nc3ccccc23)c1 | 6* | -9 | -9.4* | i | i | 103* | i
Cc1ccc(-c2onc(C)c2C)cc1S(=O)(=O)N1CCOc2ccccc21 | i | -11 | -9.8* | i | i | 126* | 0.15*
N#C/C(=C\c1c(N2CCN(Cc3ccccc3)CC2)nc2ccccn2c1=O)S(=O)(=O)c1ccccc1 | i | -10 | -9* | i | i | 103* | i

Source: PubChem BioAssay
